Results from ChEMBL document CHEMBL1156274, “Potent arylsulfonamide inhibitors of tumor necrosis factor-alpha converting enzyme able to reduce activated leukocyte cell adhesion molecule shedding in cancer cell models” (J Med Chem, 2010).

Legend:
[1] = target: T1, Disintegrin and metalloproteinase domain-containing protein 17 (Homo sapiens, UniProt P78536); assay: Inhibition of human recombinant ADAM17 by fluorometric assay
[2] = target: 72 kDa type IV collagenase (Homo sapiens, UniProt P08253)
[3] = target: Matrix metalloproteinase-14 (Homo sapiens, UniProt P50281); assay: Inhibition of human recombinant MMP14 by fluorometric assay
Procedure, shortened: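 Fluorogenic substrate Mca-Lys-Pro-Leu-Gly-Leu-Dap(Dnp)-Ala-Arg-NH2 (2 μM final). Enzymes: APMA-activated (2 mM, 2 h, 37 °C) pro-MMP-1 at 2.0 nM; MMP-14 catalytic domain at 1.0 nM. Each enzyme preincubated 4 h at 25 °C with seven inhibitor concentrations in Tris 50 mM pH 7.5, NaCl, CaCl2, Brij-35, 1% DMSO. Fluorescence (ex 325/em 395 nm) read every 15 s for 20 min.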

[4] = target: Matrix metalloproteinase-9 (Homo sapiens, UniProt P14780); assay: Inhibition of MMP9 by fluorometric assay
Matrix metalloproteinase-9, sequence (P14780 whole entry, the tested form may be a part): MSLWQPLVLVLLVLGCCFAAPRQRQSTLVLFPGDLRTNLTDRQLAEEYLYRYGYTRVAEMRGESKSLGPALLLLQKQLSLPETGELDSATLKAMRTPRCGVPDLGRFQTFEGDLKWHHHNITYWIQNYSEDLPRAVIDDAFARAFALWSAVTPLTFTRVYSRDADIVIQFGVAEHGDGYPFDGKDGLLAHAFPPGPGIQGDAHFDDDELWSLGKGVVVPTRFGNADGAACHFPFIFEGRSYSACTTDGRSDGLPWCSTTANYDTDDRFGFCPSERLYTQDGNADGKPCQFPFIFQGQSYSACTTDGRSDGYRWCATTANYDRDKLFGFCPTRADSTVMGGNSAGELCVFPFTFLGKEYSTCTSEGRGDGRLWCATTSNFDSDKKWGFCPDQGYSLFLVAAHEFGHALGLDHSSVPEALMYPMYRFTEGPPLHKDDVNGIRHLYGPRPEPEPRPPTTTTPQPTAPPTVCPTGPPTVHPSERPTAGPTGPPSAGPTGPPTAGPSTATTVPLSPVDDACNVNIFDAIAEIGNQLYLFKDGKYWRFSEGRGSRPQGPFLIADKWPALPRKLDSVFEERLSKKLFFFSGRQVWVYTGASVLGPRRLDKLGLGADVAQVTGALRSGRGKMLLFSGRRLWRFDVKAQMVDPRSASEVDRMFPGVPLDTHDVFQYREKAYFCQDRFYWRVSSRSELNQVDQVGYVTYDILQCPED

[5] = target: T1, Disintegrin and metalloproteinase domain-containing protein 17; details: for inhibition: A2774, at 10 µM
Interstitial collagenase = target: T2, Interstitial collagenase (Homo sapiens, UniProt P03956); assay: Inhibition of MMP1 by fluorometric assay
T2 sequence (P03956 whole entry): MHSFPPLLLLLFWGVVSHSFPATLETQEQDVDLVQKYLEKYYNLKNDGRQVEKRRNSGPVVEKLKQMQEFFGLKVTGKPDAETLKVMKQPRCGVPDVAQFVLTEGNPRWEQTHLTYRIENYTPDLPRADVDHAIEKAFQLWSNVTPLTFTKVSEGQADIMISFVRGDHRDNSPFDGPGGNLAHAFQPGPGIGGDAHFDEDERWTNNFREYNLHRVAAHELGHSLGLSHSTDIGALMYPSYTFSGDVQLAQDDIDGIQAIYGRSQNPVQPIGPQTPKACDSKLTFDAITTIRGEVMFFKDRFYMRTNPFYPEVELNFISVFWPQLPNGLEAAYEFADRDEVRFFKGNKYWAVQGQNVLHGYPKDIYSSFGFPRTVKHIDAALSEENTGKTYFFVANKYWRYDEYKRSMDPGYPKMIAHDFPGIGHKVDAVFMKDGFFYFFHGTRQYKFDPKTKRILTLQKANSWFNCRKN

[6] = Cytotoxicity against human GI-CA-N cells after 72 hrs by MTT assay; assay type: cell-based
Procedure, shortened: (§1)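 Cell lines grown in RPMI 1640 with 10% heat-inactivated FCS, 2 mM glutamine and penicillin-streptomycin at 37 °C, 5% CO2. Seeded at 2 × 10^3 cells/well and exposed to a range of inhibitor concentrations (DMSO stocks) for 24, 48 or 72 h at 37 °C. MTT added for 4 h, formazan dissolved in DMSO, absorbance read at 540 nm; mean of triplicates.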

[7] = target: T1, Disintegrin and metalloproteinase domain-containing protein 17; assay: Inhibition of ADAM17 in human SKOV3 cells assessed as inhibition of EGF-induced sALCAM release by ELISA; assay type: cell-based, SK-OV-3
[8] = target: T1, Disintegrin and metalloproteinase domain-containing protein 17; assay: Inhibition of ADAM17 in human SKOV3 cells assessed as inhibition of constitutive sALCAM release by ELISA; assay type: cell-based, SK-OV-3
[9] = target: T3, Disintegrin and metalloproteinase domain-containing protein 10 (Homo sapiens, UniProt O14672); assay: Inhibition of human recombinant ADAM10 by fluorometric assay
T3 sequence (O14672 whole entry): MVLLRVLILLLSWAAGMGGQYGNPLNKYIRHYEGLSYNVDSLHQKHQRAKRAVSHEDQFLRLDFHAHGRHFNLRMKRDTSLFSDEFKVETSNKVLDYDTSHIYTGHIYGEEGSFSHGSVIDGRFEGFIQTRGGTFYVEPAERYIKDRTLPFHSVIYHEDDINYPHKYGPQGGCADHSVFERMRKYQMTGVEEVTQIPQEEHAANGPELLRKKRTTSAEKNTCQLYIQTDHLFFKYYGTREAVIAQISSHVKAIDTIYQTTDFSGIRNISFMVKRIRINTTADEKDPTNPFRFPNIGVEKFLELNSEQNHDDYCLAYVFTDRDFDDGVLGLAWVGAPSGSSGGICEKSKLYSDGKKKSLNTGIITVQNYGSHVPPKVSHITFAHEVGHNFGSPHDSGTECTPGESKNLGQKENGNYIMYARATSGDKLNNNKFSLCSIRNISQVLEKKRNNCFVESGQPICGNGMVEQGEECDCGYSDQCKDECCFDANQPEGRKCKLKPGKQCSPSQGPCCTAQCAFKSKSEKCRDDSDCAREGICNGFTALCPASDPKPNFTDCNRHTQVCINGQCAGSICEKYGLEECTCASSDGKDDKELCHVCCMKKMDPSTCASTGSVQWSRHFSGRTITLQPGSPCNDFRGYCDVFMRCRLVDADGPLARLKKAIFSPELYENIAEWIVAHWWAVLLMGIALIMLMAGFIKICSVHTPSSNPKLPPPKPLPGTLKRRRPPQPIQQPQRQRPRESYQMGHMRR
Procedure, shortened: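 Recombinant human ADAM-10 (20 nM) preincubated with seven inhibitor concentrations for 1 h at 37 °C in Tris 25 mM, ZnCl2 25 μM, Brij-35 0.005%, pH 9. Fluorogenic substrate Mca-Lys-Pro-Leu-Gly-Leu-Dap(Dnp)-Ala-Arg-NH2 at 10 μM final. Fluorescence (ex 325/em 395 nm) monitored every 15 s for 20 min. IC50 from initial velocities versus inhibitor-free control; mean of three independent experiments in duplicate.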

[10] = target: T1, Disintegrin and metalloproteinase domain-containing protein 17; assay: Inhibition of ADAM17 in human MCF7 cells assessed as inhibition of constitutive sALCAM release by ELISA; assay type: cell-based
[11] = target: T1, Disintegrin and metalloproteinase domain-containing protein 17; assay: Inhibition of ADAM17 in human MCF7 cells assessed as inhibition of pervanadate-induced sALCAM release by ELISA; assay type: cell-based
[12] = target: T1, Disintegrin and metalloproteinase domain-containing protein 17; assay: Inhibition of ADAM17 in human A2774 cells assessed as inhibition of pervanadate-induced sALCAM release by ELISA; assay type: cell-based
[13] = target: T1, Disintegrin and metalloproteinase domain-containing protein 17; assay: Inhibition of ADAM17 in human MDA-MB-468 cells assessed as inhibition of constitutive sALCAM release by ELISA; assay type: cell-based
SK-OV-3 = assay: Cytotoxicity against human SKOV3 cells after 72 hrs by MTT assay; assay type: cell-based; details: sk-ov-3, 72 h; procedure, shortened: as §1
[14] = target: T1, Disintegrin and metalloproteinase domain-containing protein 17; assay: Inhibition of ADAM17 in human MDA-MB-468 cells assessed as inhibition of pervanadate-induced sALCAM release by ELISA; assay type: cell-based
[15] = target: T1, Disintegrin and metalloproteinase domain-containing protein 17; assay: Inhibition of ADAM17 in human GI-CA-N cells assessed as inhibition of pervanadate-induced sALCAM release by ELISA; assay type: cell-based
MCF7 = assay: Cytotoxicity against human MCF7 cells after 72 hrs by MTT assay; assay type: cell-based; details: mcf7, 72 h; procedure, shortened: as §1
[16] = target: T1, Disintegrin and metalloproteinase domain-containing protein 17; assay: Inhibition of ADAM17 in human MDA-MB-468 cells assessed as inhibition of EGF-induced sALCAM release by ELISA; assay type: cell-based
MDA-MB-468 = assay: Cytotoxicity against human MDA-MB-468 cells after 72 hrs by MTT assay; assay type: cell-based; details: mda-mb-468, 72 h; procedure, shortened: as §1
[17] = target: T1, Disintegrin and metalloproteinase domain-containing protein 17; assay: Inhibition of ADAM17 in human GI-CA-N cells assessed as inhibition of constitutive sALCAM release by ELISA; assay type: cell-based
[18] = Cytotoxicity against human A2774 cells after 72 hrs by MTT assay; assay type: cell-based; details: a2774, 72 h; procedure, shortened: as §1
[19] = target: T1, Disintegrin and metalloproteinase domain-containing protein 17; assay: Inhibition of ADAM17 in human MCF7 cells assessed as inhibition of EGF-induced sALCAM release by ELISA; assay type: cell-based
[20] = target: T1, Disintegrin and metalloproteinase domain-containing protein 17; assay: Inhibition of ADAM17 in human A2774 cells assessed as inhibition of constitutive sALCAM release by ELISA; assay type: cell-based
[21] = target: T1, Disintegrin and metalloproteinase domain-containing protein 17; assay: Inhibition of ADAM17 in human A2774 cells assessed as inhibition of EGF-induced sALCAM release by ELISA; assay type: cell-based

T1 sequence (P78536 whole entry, the tested form may be a part): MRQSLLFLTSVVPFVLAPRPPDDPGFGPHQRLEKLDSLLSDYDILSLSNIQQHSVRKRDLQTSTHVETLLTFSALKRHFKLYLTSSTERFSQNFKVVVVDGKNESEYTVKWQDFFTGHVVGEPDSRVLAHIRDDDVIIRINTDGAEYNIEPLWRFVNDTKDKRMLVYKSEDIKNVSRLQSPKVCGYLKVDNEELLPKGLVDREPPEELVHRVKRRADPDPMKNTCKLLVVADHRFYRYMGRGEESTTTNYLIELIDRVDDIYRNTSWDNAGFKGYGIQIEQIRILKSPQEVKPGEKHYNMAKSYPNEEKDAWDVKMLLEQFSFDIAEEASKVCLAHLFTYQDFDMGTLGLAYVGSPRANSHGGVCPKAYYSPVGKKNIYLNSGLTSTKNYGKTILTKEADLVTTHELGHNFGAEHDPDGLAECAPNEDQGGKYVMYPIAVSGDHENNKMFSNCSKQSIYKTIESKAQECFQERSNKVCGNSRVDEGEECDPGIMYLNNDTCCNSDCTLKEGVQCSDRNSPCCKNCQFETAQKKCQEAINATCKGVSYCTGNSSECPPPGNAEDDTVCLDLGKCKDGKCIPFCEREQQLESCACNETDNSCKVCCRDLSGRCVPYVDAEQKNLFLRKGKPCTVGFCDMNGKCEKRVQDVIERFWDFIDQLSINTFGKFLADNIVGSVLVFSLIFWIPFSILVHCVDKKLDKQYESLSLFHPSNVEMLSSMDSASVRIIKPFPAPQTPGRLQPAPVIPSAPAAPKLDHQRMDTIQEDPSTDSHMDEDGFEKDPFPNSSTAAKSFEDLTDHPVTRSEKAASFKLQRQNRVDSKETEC
72 kDa type IV collagenase, sequence (P08253 whole entry): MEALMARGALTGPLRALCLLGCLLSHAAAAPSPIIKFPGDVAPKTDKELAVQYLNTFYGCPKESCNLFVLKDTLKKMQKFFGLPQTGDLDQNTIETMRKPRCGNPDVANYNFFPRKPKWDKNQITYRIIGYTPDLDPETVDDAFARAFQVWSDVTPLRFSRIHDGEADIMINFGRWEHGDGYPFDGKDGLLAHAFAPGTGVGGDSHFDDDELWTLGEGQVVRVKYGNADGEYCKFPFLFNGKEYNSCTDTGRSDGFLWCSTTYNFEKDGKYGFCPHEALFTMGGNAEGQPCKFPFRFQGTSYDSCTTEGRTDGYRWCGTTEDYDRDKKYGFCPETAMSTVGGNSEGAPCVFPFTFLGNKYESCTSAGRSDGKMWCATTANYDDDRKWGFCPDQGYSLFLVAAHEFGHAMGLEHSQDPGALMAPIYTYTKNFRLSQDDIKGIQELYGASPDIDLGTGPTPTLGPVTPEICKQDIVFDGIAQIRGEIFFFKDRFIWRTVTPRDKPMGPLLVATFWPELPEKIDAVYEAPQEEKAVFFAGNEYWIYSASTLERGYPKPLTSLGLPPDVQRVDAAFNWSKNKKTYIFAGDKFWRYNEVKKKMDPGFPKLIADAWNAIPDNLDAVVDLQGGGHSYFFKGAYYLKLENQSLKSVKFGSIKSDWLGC

| Structure (SMILES) | IC50 [1] [µM] | IC50 [2] [µM] | IC50 [3] [µM] | IC50 [4] [µM] | inhibition [5] [%] | IC50 (Interstitial collagenase) [µM] | further results |
| --- | --- | --- | --- | --- | --- | --- | --- |
| COc1ccc(S(=O)(=O)N(CC(=O)NO)CC(C)C)cc1 | 2.3 | 0.013 | 0.013 | 0.0048 | 26 | – | – |
| COc1ccc(S(=O)(=O)NCC(=O)NO)cc1 | – | – | 0.21 | – | 32 | – | – |
| CC(C)ON(CC(=O)NO)S(=O)(=O)c1ccc(-c2ccccc2)cc1 | 120 | – | – | – | 0 | – | – |
| CC(C)CN(CC(=O)NO)S(=O)(=O)c1ccc(-c2ccccc2)cc1 | 53 | – | – | – | 14 | – | – |
| COc1ccc(S(=O)(=O)N(OC(C)C)[C@@H](C(=O)NO)C(C)C)cc1 | 10 | 0.19 | 0.24 | 0.17 | 0 | 1.1 | – |
| COc1ccc(S(=O)(=O)N(Cc2cccnc2)[C@@H](C(=O)NO)C(C)C)cc1.Cl [CGS-27023A] | 0.16 | – | – | – | 33 | – | Activity [6]: Not Active; IC50 [7]: 0.11 µM; IC50 [8]: 13 µM; IC50 [9]: 0.89 µM; IC50 [10]: 6.9 µM; IC50 [11]: 0.75 µM; IC50 [12]: 0.38 µM; IC50 [13]: 1.4 µM; Activity (SK-OV-3): Not Active; IC50 [14]: 10 µM; IC50 [15]: 1.1 µM; Activity (MCF7): Not Active; IC50 [16]: 0.75 µM; Activity (MDA-MB-468): Not Active; IC50 [17]: 4.4 µM; Activity [18]: Not Active; IC50 [19]: 3 µM; IC50 [20]: 18 µM; IC50 [21]: 3.2 µM |
| COc1ccc(S(=O)(=O)N(CC(C)C)[C@@H](C(=O)NO)C(C)C)cc1 | 1.1 | 0.029 | 0.016 | 0.0072 | 9 | 0.056 | – |
| COc1ccc(S(=O)(=O)N(CC(=O)NO)OC(C)C)cc1 | 180 | 5 | 9.5 | 4.1 | 0 | 110 | – |
| CC(=O)NCC[C@@H](NS(=O)(=O)c1ccc(Br)cc1)C(=O)NO | 0.11 | 0.19 | 0.3 | 0.19 | – | 1.5 | IC50 [9]: 2.3 µM |
| CC#CCOc1ccc(S(=O)(=O)N[C@H](CCNC(=O)OCc2ccccc2)C(=O)NO)cc1 | 0.0016 | 0.017 | 0.21 | 0.046 | – | 1.1 | Activity [6]: Not Active; IC50 [7]: 0.0032 µM; IC50 [9]: 0.24 µM; IC50 [10]: 1.6 µM; IC50 [11]: 0.053 µM; IC50 [12]: 0.011 µM; IC50 [13]: 0.42 µM; Activity (SK-OV-3): Not Active; IC50 [14]: 1.1 µM; IC50 [15]: 0.5 µM; Activity (MCF7): Not Active; IC50 [16]: 0.11 µM; Activity (MDA-MB-468): Not Active; IC50 ([5]; A2774): 0.011 µM; IC50 [17]: 0.09 µM; Activity [18]: Not Active; IC50 [19]: 0.42 µM; IC50 [20]: 0.26 µM; IC50 [21]: 0.89 µM |
| O=C(CNS(=O)(=O)c1ccc(-c2ccccc2)cc1)NO | 2.4 | – | – | – | 35 | – | – |
| CC(=O)NCC[C@@H](NS(=O)(=O)c1ccc(-c2ccccc2)cc1)C(=O)NO | 0.3 | 0.0007 | 0.034 | 0.0086 | – | 0.196 | – |
| O=C(CNS(=O)(=O)c1ccc(Br)cc1)NO | 3.9 | 0.04 | 0.36 | 0.29 | 13 | 0.27 | – |
| O=C(NO)[C@@H](CCN1C(=O)c2ccccc2C1=O)NS(=O)(=O)c1ccc(-c2ccccc2C(F)(F)F)cc1 | 44 | 0.39 | 1.8 | 0.43 | – | 5 | – |
| O=C(NO)[C@@H](CCN1C(=O)c2ccccc2C1=O)NS(=O)(=O)c1ccc(Br)cc1 | 0.21 | 0.0015 | 0.0009 | 0.0011 | – | 0.004 | – |
| CC#CCOc1ccc(S(=O)(=O)N(CC(C)C)[C@H](CCN2C(=O)c3ccccc3C2=O)C(=O)NO)cc1 | 0.059 | 0.021 | 0.029 | 0.013 | – | 0.4 | IC50 [9]: 2 µM |
